Data published in ChEMBL document CHEMBL3808358, “Rational Design of Small Peptides for Optimal Inhibition of Cyclooxygenase-2: Development of a Highly Effective Anti-Inflammatory Agent” (J Med Chem, 2016).
Calls of active or inactive are those of the source. No cut-off for these calls is given here. Residues, ends and D or L forms follow the SMILES beside them.

What was measured:
[1] = biological target: T1, Prostaglandin G/H synthase 1 (Ovis aries, UniProt P05979); test: Inhibition of ovine COX1 assessed as reduction in PGH2-derived PGF2alpha using arachidonic acid as substrate preincubated for 10 mins followed by substrate addition measured after 2 mins by enzyme immunoassay
T1 sequence (P05979 whole entry): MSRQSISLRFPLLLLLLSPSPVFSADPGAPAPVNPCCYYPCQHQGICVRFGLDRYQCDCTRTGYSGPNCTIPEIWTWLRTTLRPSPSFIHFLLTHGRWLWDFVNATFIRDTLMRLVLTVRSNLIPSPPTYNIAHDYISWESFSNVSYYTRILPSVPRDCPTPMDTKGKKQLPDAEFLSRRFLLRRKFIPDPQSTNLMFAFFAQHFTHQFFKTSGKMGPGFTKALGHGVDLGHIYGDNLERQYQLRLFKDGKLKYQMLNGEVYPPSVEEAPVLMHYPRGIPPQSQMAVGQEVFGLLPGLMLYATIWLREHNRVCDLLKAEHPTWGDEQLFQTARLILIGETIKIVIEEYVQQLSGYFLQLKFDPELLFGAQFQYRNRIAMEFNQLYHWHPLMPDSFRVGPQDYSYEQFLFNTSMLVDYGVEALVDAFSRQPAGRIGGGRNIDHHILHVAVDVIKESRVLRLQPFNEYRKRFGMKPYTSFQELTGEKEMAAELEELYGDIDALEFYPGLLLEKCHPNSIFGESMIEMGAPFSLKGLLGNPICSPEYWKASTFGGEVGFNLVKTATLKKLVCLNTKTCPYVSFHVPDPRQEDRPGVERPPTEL
Procedure, shortened: (§1)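 Ovine COX-1 and human recombinant COX-2 with heme are preincubated with inhibitor for 10 min at 37 °C. Arachidonic acid is then added for 2 min at 37 °C. Prostaglandins are quantified by competitive AChE-tracer EIA, read at 420 nm. Four concentrations (10^-5 to 10^-8 M) are tested in triplicate. IC50 is taken from the dose-response curve of the mean % inhibition.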

[2] = Selectivity index, ratio of IC50 for ovine COX1 to IC50 for human recombinant COX2; procedure, shortened: as §1
Mus musculus [3] = test: Analgesic activity in Swiss albino mouse assessed as reduction in formalin-induced paw flinches in inflammatory phase at 5 mg/kg, ip dosed 30 mins before formalin injection measured after 15 to 30 mins; assay type: functional, organism-based
Procedure, shortened: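 Swiss albino mice of either sex (25-35 g). 20 μL of 2% formalin is injected into the plantar surface of the right hind paw 30 min after treatment. Hind paw flinches are counted for the neurogenic phase (0-5 min) and the inflammatory phase (15-30 min). Results are given as mean ± SEM.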

Mus musculus [4] = test: Analgesic activity in Swiss albino mouse assessed as reduction in capsaicin-induced paw licking at 5 to 10 mg/kg, ip dosed 30 mins before capsaicin injection measured for 10 mins in presence of nitric oxide precursor L-arginine pre-treated 30 mins before compound dosing; assay type: functional, organism-based
Procedure, shortened: (§2)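 Mice of either sex (25-35 g), 5 per group. The modulator is given 30 min before the test compound, and capsaicin 30 min after that: substance P 10 µg/kg, L-arginine 40 mg/kg, L-NAME 20 mg/kg, veratrine 125 µg/kg, A23187 20 µg/kg, glipizide 30 µg/kg. Capsaicin is 1.6 μg in 20 μL intraplantar. Paw lickings are counted for 10 min.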

Mus musculus [5] = test: Analgesic activity in Swiss albino mouse assessed as reduction in capsaicin-induced paw licking at 5 to 10 mg/kg, ip dosed 30 mins before capsaicin injection measured for 10 mins in presence of nitric oxide synthase inhibitor L-NAME pre-treated 30 mins before compound dosing; assay type: functional, organism-based; procedure, shortened: as §2
Mus musculus [6] = test: Analgesic activity in Swiss albino mouse assessed as reduction in capsaicin-induced paw licking at 5 to 10 mg/kg, ip dosed 30 mins before capsaicin injection measured for 10 mins in presence of ATP-sensitive potassium channel blocker glipizide pre-treated 30 mins before compound dosing; assay type: functional, organism-based; procedure, shortened: as §2
[7] = biological target: T2, Prostaglandin G/H synthase 2 (Homo sapiens) (UniProt P35354); test: Binding affinity to COX2 (unknown origin) at 100 uM by isothermal titration calorimetry
T2 sequence (whole entry): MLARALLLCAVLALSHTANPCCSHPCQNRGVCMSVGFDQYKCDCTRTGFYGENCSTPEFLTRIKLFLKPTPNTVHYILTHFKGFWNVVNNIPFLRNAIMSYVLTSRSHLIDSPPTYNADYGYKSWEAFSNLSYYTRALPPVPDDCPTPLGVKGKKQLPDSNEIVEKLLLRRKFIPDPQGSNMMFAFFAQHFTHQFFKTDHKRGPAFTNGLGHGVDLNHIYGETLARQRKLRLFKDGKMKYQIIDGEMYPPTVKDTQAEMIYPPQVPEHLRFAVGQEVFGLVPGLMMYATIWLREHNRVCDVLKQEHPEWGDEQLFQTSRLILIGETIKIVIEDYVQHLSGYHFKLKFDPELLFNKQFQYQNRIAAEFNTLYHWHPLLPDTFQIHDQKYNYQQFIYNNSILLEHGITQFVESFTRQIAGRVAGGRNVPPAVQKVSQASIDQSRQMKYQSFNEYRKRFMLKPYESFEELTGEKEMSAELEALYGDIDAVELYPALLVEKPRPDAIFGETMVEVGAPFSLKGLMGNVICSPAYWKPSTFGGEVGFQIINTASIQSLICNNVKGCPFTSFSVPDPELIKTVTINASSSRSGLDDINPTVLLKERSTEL
Procedure, shortened: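 Isothermal titration calorimetry in HEPES buffer, pH 7.4. The ligand stock is 100 μM in ethanol/HEPES (1:99). The syringe is stirred at 500 rpm and delivers 19 injections of 2 μL into the enzyme-containing cell at 120 s intervals. Heats from buffer-only control titrations are subtracted. The fit gives Ka, ΔH and ΔS. Run in triplicate.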

## COC(=O)[C@H](CC(C)C)NC(=O)[C@H](Cc1ccccc1)NC(=O)CNC(=O)CN (H-GGFL-OMe)
[1]
  IC50: 6 µM
[2]
  Ratio IC50: 100
Mus musculus [3]
  Activity: Active
Mus musculus [4]
  Activity: inactive
Mus musculus [5]
  Activity: Active
Mus musculus [6]
  Activity: Active
[7]
  Ka: 6.1 ×10⁴ /M
